RAD54 branch: RAD54 (human) branch migration inhibition; Q92698; RAD54 Holliday junction branch migration, FAM/BHQ fluorescence; inhibition, % at 10.4 µM; 360,000 compounds, 0.14% hits;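 active = mean normalized replicate activity at least 40 and at least half of replicates scoring 40 or more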;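 note: inhibitors cause a drop in the FAM fluorescence signal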
PglD DTNB: blocks C. jejuni PglD acetyltransferase activity; inhibition, % at 12.5 µM; AID 602405; 360,000 compounds, 0.098% hits; purified PglD enzyme, DTNB colorimetric CoA detection; in the data active = inhibition above about 16%, passing the limit was not always enough
XiGFP reactiv: X-chromosome reactivation activator; XiGFP mouse fibroblasts, % GFP-positive cells imaging, 3 d; cells co-treated with 5-aza-dC sensitizer; scaled so ellipticine positive control = 100%; activation, % at 7.58 µM; 360,000 compounds, 0.055% hits; AID 743238;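 active = mean normalized replicate activation at least 10% and every replicate at or above 10%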
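Material: XiGFP fibroblasts, SV40-immortalized; Buffer or medium: DMEM containing 5-aza-dC; Compound dosing: single point; Times: 3 days compound exposure.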
Ecoli rRNA inh: inhibitors of bacterial rRNA selective over humanized ribosomes. AID 720706. GFP signal change (wild-type ribosome), % (test concentration not listed). 350,000 compounds, 1.6% hits. E. coli WT GFP vs humanized-ribosome RFP mutants, fluorescence, 24 h; active compounds read low; DMSO median 0, no signal -100;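 active = significant combined selectivity score with lowered wild-type GFP, culture density cut under 30%, mutant RFP and density less affected; inactive = any of these conditions unmet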
E-sel inducer: E-selectin induction on HUVECs; P16581; HUVEC E-selectin immunofluorescence imaging; normalized: neutral wells 0, TNF-alpha wells 100; activation, % at 7.58 µM; 260,000 compounds, 0.37% hits;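 active = mean E-selectin-positive cell signal at least 10% of the positive control, reached in at least 60% of replicates, without over 20% cell loss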
Target sequence (P16581 whole entry, looked up): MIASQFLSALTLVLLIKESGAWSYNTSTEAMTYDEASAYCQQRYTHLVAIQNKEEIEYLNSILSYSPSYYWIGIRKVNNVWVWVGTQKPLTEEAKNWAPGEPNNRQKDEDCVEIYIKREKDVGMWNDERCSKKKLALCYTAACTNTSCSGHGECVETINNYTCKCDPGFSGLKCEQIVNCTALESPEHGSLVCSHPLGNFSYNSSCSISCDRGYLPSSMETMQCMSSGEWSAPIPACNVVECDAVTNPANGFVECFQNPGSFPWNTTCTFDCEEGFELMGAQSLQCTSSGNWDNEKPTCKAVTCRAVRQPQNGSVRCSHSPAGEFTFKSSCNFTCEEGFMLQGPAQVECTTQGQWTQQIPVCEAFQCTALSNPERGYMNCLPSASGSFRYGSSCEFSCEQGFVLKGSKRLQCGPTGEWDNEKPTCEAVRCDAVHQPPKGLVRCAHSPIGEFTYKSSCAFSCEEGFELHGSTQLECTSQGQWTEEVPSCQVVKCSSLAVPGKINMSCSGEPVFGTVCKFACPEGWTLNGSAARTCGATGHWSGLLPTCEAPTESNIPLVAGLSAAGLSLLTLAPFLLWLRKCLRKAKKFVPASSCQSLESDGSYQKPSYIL
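Test system: HUVEC; input: 3,000 HUVEC/well; measured by: immunofluorescence imaging; read-out: % PE-positive cells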
RAD52 anneal inh: RAD52 (human) annealing inhibition; recombinant RAD52 DNA annealing, FRET fluorescence; inhibition, % at 18.7 µM; 360,000 compounds, 0.46% hits;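 active = every replicate showing at least 50% inhibition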
DNA binder FP: binds DNA, flagging false RAD52 inhibitor hits. AC50, µM. Salmon sperm DNA/acridine orange FP displacement, DNA binding. shares compounds with RAD52 anneal inh. 1,000 compounds, 8% hits;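 active = fitted half-maximal concentration for signal loss at or below twice the highest dose tested, in every separate run, actives reach about 64 µM in these data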
Numbers stand for hits; 0 = inactive; ? = inconclusive; - = no result shown; ! = a repeat was not active. A selection: hits, their analogues and other compounds. The true share with any hit is near 2%.

SMILES	RAD54 branch	PglD DTNB	XiGFP reactiv	Ecoli rRNA inh	E-sel inducer	RAD52 anneal inh	DNA binder FP
Cc1ccc(S(=O)(=O)NCC[C@H]2CC[C@@H](NS(=O)(=O)c3ccccc3Cl)[C@@H](CO)O2)cc1	0	0	0	0	0	0	-
NCc1cc2c3c(c1)CCCN3CCC2	55	0	0	0	0	80	?
Fc1ccc2c(c1)Sc1ccc(Cl)cc1CC2N1CCN(CCC2OCCO2)CC1 (stereo unspecified)	-	-	0	0	0	81	0
COc1cc(OC)cc(-c2sc3ccc(OC)cc3c2C#CC2(N)CCCCC2)c1	0	0	0	0	0	0	0
COc1ccc(-c2nc(CN3CCN(c4cc(C)nc(C)c4)CC3)c(C)o2)c2ccccc12	0	0	0	0	0	82.2	0
CCN1CCN(Cc2ccc(C(=O)Nc3ccc(C)c(NCc4cnc(NC(=O)OC)cn4)c3)cc2C(F)(F)F)CC1	0	0	0	-16.8!	0	96.5!	0
COc1cc(COCC(O)CN2CCN(CCN3C(=O)c4cccc5cccc(c45)C3=O)CC2)cc(OC)c1OC (stereo unspecified)	-	-	0	0	-	85	0
CC(OC(=O)c1ccc(S(C)(=O)=O)c([N+](=O)[O-])c1)C(=O)NC1C2CC3CC(C2)CC1C3 (stereo unspecified)	0	0	0	0	0	0	-
CCN(CC)CCOC(=O)c1ccc(NC(=O)/C=C/c2cccs2)cc1	-	-	0	0	0	58.0	0
O=C(CSc1nc2ccccc2s1)N/N=C/c1ccc(C(=O)O)cc1	-	-	0	0	-	0	-
CN(C)CC/C=C1\c2ccc(F)cc2Sc2cc(F)c(Cl)cc21	0	0	0	0	0	71.3	0
CCC(/C=C1\Sc2ccc(OC)cc2N1CCO)=C\c1sc2ccc(OC)cc2[n+]1CCO	0	0	0	0	0	83	0
OCCCCNCc1ccc(OCc2ccc(Cl)cc2Cl)cc1	0	0	-	0	-	65.6	0
Cc1ccc(/C=C/C(=O)O)cc1S(=O)(=O)N1CCCc2ccccc21	0	0	-	0	0	0	-
CCN(CC)CCOC(=O)c1ccc(N)cc1	0	0	0	-	0	88.4	0
COc1ccc(-c2cc(C(=O)Nc3ccc(OC)cc3OC)no2)cc1	0	0	0	0	0	0	-
CN(C)CC(=O)Nc1ccc2c(c1)[C@H]1C[C@H](CC(=O)NCc3ccncc3)O[C@@H](CO)[C@H]1O2	0	0	0	0	0	0	-
CCN1CCN(c2cc(C)c3cc(NC(=S)N(CC)CC)ccc3n2)CC1	-	-	0	0	0	68	0
CCN(CC)CCNC(=O)CCc1c(C)nc2c(c(C)nn2-c2ccc(C)c(C)c2)c1C	0	0	0	0	0	0	0
C#CC[N+]1(CC#Cc2ccccc2)CCCC1	0	0	-	-	-	-	-
COc1cc2cc(-c3ccc(OC)c(OC)c3C)nc(N)c2cc1OC	0	0	0	0	0	61	0
CCC(C)[C@H](N)c1cn([C@@H](Cc2cc3ccccc3[nH]2)C(=O)N2CCNCC2)nn1 (stereo partly specified)	0	0	0	0	0	96	0
Nc1nc(SCc2ccc(Br)cc2)n[nH]1	0	0	0	0	0	0	-
O=C(C1CCC1)N1CC(=O)N2[C@H](C1)[C@H](c1ccc(C#Cc3cccc(F)c3)cc1)[C@@H]2CO	-	-	0	0	-	0	-
CCCCCCCCCCCCCCCC[N+](C)(C)Cc1ccc(F)cc1	-	-	0	0	-	91	26µM
SMILES	RAD54 branch	PglD DTNB	XiGFP reactiv	Ecoli rRNA inh	E-sel inducer	RAD52 anneal inh	DNA binder FP
COCCNc1nc(NCc2cccc(OC)c2)c2sc(-c3ccccc3)cc2n1	0	0	0	0	0	80	0
Cc1ccc(C)c(OCC(O)CN2CCN(CCN3C(=O)c4cccc5cccc(c45)C3=O)CC2)c1 (stereo unspecified)	-	-	0	-	0	99	0
C[C@H](CO)N1C[C@H](C)[C@@H](CN(C)C(=O)Nc2ccc3c(c2)OCO3)Oc2ccc(NC(=O)CCCCCC(=O)Nc3ccccc3N)cc2CC1=O	0	0	0	0	0	0	-
O=C(C[C@H]1CC[C@@H](NS(=O)(=O)c2ccc(F)cc2)[C@H](CO)O1)NCc1ccc(Cl)c(Cl)c1	0	0	0	0	0	0	-
COc1cccc(S(=O)(=O)N2C[C@H](O)COC[C@H]3O[C@H](CC(=O)Nc4ccccc4)CC[C@@H]32)c1	0	0	0	0	0	0	-
N#Cc1cc2cc3c(cc2nc1NCCNC(=S)NCCCN1CCOCC1)OCO3	-	-	0	0	0	72.3	0
C/C=C/c1ccc2c(c1)O[C@@H](CN(C)Cc1ccc(F)cc1)[C@H](C)CN([C@H](C)CO)S2(=O)=O	0	0	0	-	0	0	-
O=C(NCC1CCCCC1)C1(CC2CC(c3ccc(Cl)cc3)=NO2)CCNCC1 (stereo unspecified)	0	0	0	0	0	66.9	0
CCc1nc2ccc(C(=O)Nc3cc(-c4ccccc4)ccc3OC)cn2c1N(C)CCC(C)C	0	0	0	0	0	0	-
Cc1ccc2c(=O)c(CN3CCCCCC3)c(C)[nH]c2c1C	0	0	0	0	-	0	0
CCN1CCc2c(sc(NC(=O)c3cc4ccccc4cc3OC)c2C(N)=O)C1	0	0	0	0	0	76	0
CCOC(=O)c1c(-c2ccccc2)oc2ccc(OCC(O)CN(C)C)cc12 (stereo unspecified)	0	0	0	0	-	0	0
C[C@@H]1CN([C@@H](C)CO)C(=O)Cc2cc(NC(=O)CCCN(C)C)ccc2O[C@H]1CN(C)S(=O)(=O)c1ccc(Cl)cc1	0	0	0	0	0	0	-
CCN(Cc1ccccc1)c1ccc(/C=N/N=C(N)N)cc1	0	0	0	0	-	91.9	0
Cc1nc2cc(-c3ccc(Cl)cc3)nn2c(NCCN(C)C)c1C	-	-	0	0	0	77	0
CN1CCN(C(=O)C[C@@H]2CC[C@H]3[C@@H](COC[C@@H](O)CN3CC3CCCCC3)O2)CC1	0	0	0	0	0	0	-
CCCC#Cc1cnc2c(c1)C(=O)N([C@@H](C)CO)C[C@@H](C)[C@H](CN(C)C(=O)C1CCOCC1)O2	0	0	0	0	0	0	-
COc1ccc2cc3[n+](cc2c1OC)CCc1cc2c(cc1-3)OCO2	72.4	0	0	0	0	75.4	0
C[C@H](CO)N1C[C@H](C)[C@H](CN(C)C(=O)c2ccncc2)OCCCC[C@H](C)Oc2ccc(NS(=O)(=O)c3ccc(Cl)cc3)cc2C1=O	0	0	0	0	0	0	-
Cn1cnc(S(=O)(=O)N[C@@H]2CC[C@H](CC(=O)NCC3CC3)O[C@@H]2CO)c1	0	0	0	0	0	0	-
C[C@H](CO)N1C[C@H](C)[C@H](CN(C)Cc2ccccc2)Oc2ccc(NC(=O)Cc3cn(C)c4ccccc34)cc2CC1=O	0	0	0	0	0	0	-
Cc1noc(C)c1NC(=O)N(C)C[C@@H]1Oc2c(NS(=O)(=O)c3cccs3)cccc2C(=O)N([C@H](C)CO)C[C@H]1C	0	0	0	0	0	0	-
COc1ccc(NC(=O)N(C)C[C@@H]2Oc3ccc(NC(=O)Cc4ccccc4)cc3C(=O)N([C@@H](C)CO)C[C@H]2C)cc1	0	0	0	0	0	0	-
Cc1cc(C)c2nc3nc(C)c(C)cc3c(N)c2c1	-	-	0	0	-	91	62µM
C[C@H]1CN([C@@H](C)CO)C(=O)CCCn2cc(nn2)CO[C@H]1CN(C)C(=O)c1ccc2ccn(C)c2c1	-	-	0	0	0	-	-

Assay outcomes deposited in PubChem by Broad Institute.
